# Source: ChEMBL document CHEMBL5505959, “Identification of 4-amino-2-Pyridones as new potent PCSK9 inhibitors: From phenotypic hit discovery to in vivo tolerability” (Eur J Med Chem, 2024)
# The source made the active and inactive calls. The calls are words filed in the database; no cut-off is given here.
# Legend:
# HepG2 [1] = assay: Cytotoxicity against human HepG2 cells assessed as reduction in cell viability at 5 uM measured after 24 hrs by SRB assay relative to control; format: functional
# Summary of the method: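 HepG2 seeded 8000 cells/well in complete MEM; next day medium replaced with 0.4 % FBS medium containing compound or DMSO control. Viability was read by sulforhodamine B assay after 24 h, with absorbance at 570 nm. Dose-response series used 6.25, 12.5, 25, 50 or 100 μM; newer analogues were tested at a fixed 5 μM. Data are mean ± SD of three independent experiments.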
# HepG2 [2] = assay: Downregulation of proPCSK9 level in human HepG2 cells by Western blot analysis; format: functional, cell-based
# Summary of the method: (§1)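 HepG2 cells were treated overnight or for 24 h, alone or with simvastatin 40 μM. Lysates (1 % NP-40, 150 mM NaCl, 50 mM Tris-HCl pH 7.5) were loaded at 25 µg protein on 4–20 % SDS-PAGE. Blots were probed for proPCSK9, mature PCSK9 and LDLR, and densitometry was normalized to β-actin or GAPDH. Mean ± SD of three independent experiments.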
# HepG2 [3] = assay: Downregulation of mature PCSK9 level in human HepG2 cells by Western blot analysis; format: functional, cell-based; summary of the method: as §1
# HepG2 [4] = assay: Induction of LDLR expression in human HepG2 cells by Western blot analysis; format: functional, cell-based; summary of the method: as §1
# [5] = Downregulation of PCSK9 mRNA level in human HepG2 cells at 5 uM by qRT-PCR analysis relative to control; format: functional
# Summary of the method: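 Total RNA was taken from treated HepG2 cells for RT-qPCR of PCSK9, FAS and HMG-CoA reductase. Cycling was 50 °C 10 min, 95 °C 2 min, then 40 cycles of 95 °C 5 s and 60 °C 10 s. Relative quantification used ΔΔCt against 18S, corrected for primer efficiency. Mean ± SD of three independent experiments.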
# HepG2 [6] = assay: Downregulation of PCSK9 protein level in human HepG2 cells at 2.5 uM by Western blot analysis; format: functional, cell-based; summary of the method: as §1
# [7] = Inhibition of PCSK9 expression in human HepG2 cells at 5 to 10 uM by ELISA method relative to control; format: functional; conditions: dose 5-10 µM
# Summary of the method: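 Secreted PCSK9 was measured in HepG2 conditioned media with a human PCSK9 DuoSet sandwich ELISA. Media were centrifuged at 15000 rpm for 10 min and diluted before reading absorbance at 450 nm. Values were normalized to HepG2 total protein content. Mean ± SD of three independent experiments.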
# HepG2 [8] = assay: Inhibition of simvastatin induced PCSK9 level in human HepG2 cells at 2.5 to 5 uM by Western blot analysis; format: functional, cell-based; conditions: dose 2.5-5 µM; summary of the method: as §1
# HepG2 [9] = assay: Upregulation of LDLR/PCSK9 in human HepG2 cells at 2.5 to 5 uM in presence of simvastatin by Western blot analysis; format: functional, cell-based; conditions: dose 2.5-5 µM
# Summary of the method: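 HepG2 cells grown in MEM with 10 % FBS. Incubated overnight with test compound with or without simvastatin 40 μM (simvastatin dissolved in 0.1 M NaOH, pH 7.4). Lysates in 1 % NP-40 buffer; 25 µg protein run on 4–20 % SDS-PAGE. Immunoblotted for PCSK9 and LDLR, normalized to GAPDH by densitometry. Mean ± SD of three experiments, one-way ANOVA.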
# [10] = Toxicity in C57BL/6 mouse assessed as effect on body weight at 40 mg/kg, sc measured after 7 days; format: organism-based; conditions: in vivo, 168 h, time 7 day
# Summary of the method: (§2)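 Male C57BL/6J mice, three months old, 26–30 g (n = 5–6/group), received daily sc injections of 40 mg/kg in Transcutol, 50 µl, for seven days. Controls were vehicle and SBC-115076 4 mg/kg. Readouts were daily body weight, open-field locomotion and modified SHIRPA, and gross organ inspection. Liver H&E cryosections were scored by two operators; plasma cholesterol by colorimetric assay, PCSK9 by ELISA.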
# [11] = Toxicity in C57BL/6 mouse assessed as spontaneous locomotor activity at 40 mg/kg, sc measured after 7 days; format: organism-based; conditions: in vivo, 168 h, time 7 day
# Summary of the method: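 Open-field test in male C57BL/6J mice: 10 min free exploration of a 50 × 50 × 40 cm wooden chamber, with distance and speed tracked automatically. Basal sessions were run before dosing, then testing continued across daily 50 µl subcutaneous injections (40 mg/kg, Transcutol vehicle). Distance, mean speed and % time in corners and arena were recorded as part of a modified SHIRPA screen.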
# [12] = Toxicity in C57BL/6 mouse assessed as effect on urination at 40 mg/kg, sc measured after 7 days; format: organism-based; conditions: in vivo, 168 h, time 7 day; summary of the method: as §2
# [13] = Toxicity in C57BL/6 mouse assessed as defecations at 40 mg/kg, sc measured after 7 days; format: organism-based; conditions: in vivo, 168 h, time 7 day; summary of the method: as §2
# [14] = Toxicity in C57BL/6 mouse assessed as tremor at 40 mg/kg, sc measured after 7 days; format: organism-based; conditions: in vivo, 168 h, time 7 day
# Summary of the method: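 General health of subcutaneously dosed C57BL/6J mice (40 mg/kg daily, Transcutol, seven days) was tracked with a modified SHIRPA screen covering phenotype, sensory and neuropsychiatric functions. Body weight was recorded daily as % change from the day −3 to −1 baseline.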
# [15] = Toxicity in C57BL/6 mouse assessed as changes in fur sheen at 40 mg/kg, sc measured after 7 days; format: organism-based; conditions: in vivo, 168 h, time 7 day; summary of the method: as §2
# [16] = Toxicity in C57BL/6 mouse assessed as abnormal secretion at 40 mg/kg, sc measured after 7 days; format: organism-based; conditions: in vivo, 168 h, time 7 day; summary of the method: as §2
# [17] = Toxicity in C57BL/6 mouse assessed as effect on brain at 40 mg/kg, sc measured after 7 days by H and E staining based analysis; format: organism-based; conditions: in vivo, 168 h, time 7 day
# [18] = Toxicity in C57BL/6 mouse assessed as effect on spleen at 40 mg/kg, sc measured after 7 days by H and E staining based analysis; format: organism-based; conditions: in vivo, 168 h, time 7 day
# [19] = Toxicity in C57BL/6 mouse assessed as effect on liver at 40 mg/kg, sc measured after 7 days by H and E staining based analysis; format: organism-based; conditions: in vivo, 168 h, time 7 day; summary of the method: as §2
# [20] = Toxicity in C57BL/6 mouse assessed as effect on kidney at 40 mg/kg, sc measured after 7 days by H and E staining based analysis; format: organism-based; conditions: in vivo, 168 h, time 7 day
# [21] = Toxicity in C57BL/6 mouse assessed as abnormal arrangements of hepatocyte at 40 mg/kg, sc measured after 7 days by histopathological analysis; format: organism-based; conditions: hepatocytes, 168 h, time 7 day; summary of the method: as §2
# [22] = Toxicity in C57BL/6 mouse assessed as inflammatory cells infiltration at 40 mg/kg, sc measured after 7 days by histopathological analysis; format: organism-based; conditions: in vivo, 168 h, time 7 day
# Summary of the method: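 Male C57BL/6J mice, 3 months old, 26–30 g, given 40 mg/kg subcutaneously in 100 % Transcutol (vehicle group) for seven days. Killed 6 h after the last injection. Liver fixed in 4 % PFA, cryoprotected in 20 % sucrose and cut into 7 µm cryosections. Sections stained with hematoxylin/eosin and scored by two operators for hepatocyte arrangement, inflammatory infiltration and necrosis.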
# [23] = Toxicity in C57BL/6 mouse assessed as cellular necrosis at 40 mg/kg, sc measured after 7 days by histopathological analysis; format: organism-based; conditions: in vivo, 168 h, time 7 day; summary of the method: as §2
# [24] = Toxicity in C57BL/6 mouse assessed as reduction in ALT plasma level at 40 mg/kg, sc measured after 7 days by ELISA method; format: organism-based; conditions: in vivo, 168 h, time 7 day
# Summary of the method: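 Male C57BL/6J mice, 3 months old, dosed subcutaneously at 40 mg/kg daily for seven days in Transcutol. Killed under isoflurane 6 h after the final dose. Retro-orbital blood taken into EDTA and spun at 3000 rpm, 4 °C, 10 min. Plasma ALT measured by ELISA kit. Mean ± SEM, n = 5–6 per group.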
# [25] = Toxicity in C57BL/6 mouse assessed as drug tolerance at 40 mg/kg, sc measured after 7 days; format: organism-based; conditions: in vivo, 168 h, time 7 day; summary of the method: as §2
# [26] = Toxicity in C57BL/6 mouse assessed as effect on gut at 40 mg/kg, sc measured after 7 days by macroscopic analysis; conditions: in vivo, 168 h
# [27] = Toxicity in C57BL/6 mouse assessed as effect on plasma total cholesterol level at 40 mg/kg, sc measured after 7 days by biochemical assay; conditions: in vivo, 168 h
structure (smiles),measurement,setting,value
Cc1cc(NCc2ccc(C(F)(F)F)cc2)cc(=O)n1Cc1ccc(C(F)(F)F)cc1,Activity,HepG2 [1],>95%
same,Activity,HepG2 [2],Active
same,Activity,HepG2 [3],Active
same,Activity,HepG2 [4],Active
same,Activity,[5],100%
same,Activity,HepG2 [6],Active
same,inhibition (INH),[7],100%
same,inhibition,HepG2 [8],Active
same,Activity,HepG2 [9],Active
same,Activity,[10],Non-Toxic
same,Activity,[11],Non-Toxic
same,Activity,[12],Non-Toxic
same,Activity,[13],Non-Toxic
same,Activity,[14],Non-Toxic
same,Activity,[15],Non-Toxic
same,Activity,[16],Non-Toxic
same,Activity,[17],Non-Toxic
same,Activity,[18],Non-Toxic
same,Activity,[19],Non-Toxic
same,Activity,[20],Non-Toxic
same,Activity,[21],Non-Toxic
same,Activity,[22],Non-Toxic
same,Activity,[23],Non-Toxic
same,Activity,[24],Non-Toxic
same,Activity,[25],Non-Toxic
same,Activity,[26],Non-Toxic
same,Activity,[27],Non-Toxic
